Measured values published in ChEMBL document CHEMBL2021841, “The design and synthesis of potent, selective benzodiazepine sulfonamide bombesin receptor subtype 3 (BRS-3) agonists with an increased barrier of atropisomerization” (Bioorg Med Chem, 2012).

What was measured:
[1] = Half life of the compound in ethanol at 60 degC by CD spectroscopy; assay type: physicochemical
[2] = target: T1, Bombesin receptor subtype-3 (Homo sapiens, UniProt P32247); test: Agonist activity at human BRS3 expressed in human HEK293AEQ cells measured for 10 mins by aequorin bioluminescence assay; assay type: functional, cell-based
T1 sequence (P32247 whole entry): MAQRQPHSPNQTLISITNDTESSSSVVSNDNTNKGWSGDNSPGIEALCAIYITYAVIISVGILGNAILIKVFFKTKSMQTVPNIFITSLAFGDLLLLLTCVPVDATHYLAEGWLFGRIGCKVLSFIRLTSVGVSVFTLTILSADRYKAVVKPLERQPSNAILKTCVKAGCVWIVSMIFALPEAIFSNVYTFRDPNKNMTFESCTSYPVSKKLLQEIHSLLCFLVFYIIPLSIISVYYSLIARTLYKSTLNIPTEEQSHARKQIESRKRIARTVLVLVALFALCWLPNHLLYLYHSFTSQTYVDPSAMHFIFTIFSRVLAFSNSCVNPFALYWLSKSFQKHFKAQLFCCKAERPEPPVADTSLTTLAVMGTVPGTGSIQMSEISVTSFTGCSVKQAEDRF

[3] = Half life in Sprague-Dawley rat at 0.5 mg/kg, iv; assay type: ADME, organism-based; design: dose 0.5 mg/kg, route intravenous; details: in vivo
Outline: (§1)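 Sprague Dawley rats received 0.5 mg/kg iv. Plasma clearance and half-life were calculated from the plasma profile.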

Rattus norvegicus = test: Dose normalized AUC in Sprague-Dawley rat at 1 mg/kg, po; assay type: ADME, organism-based; design: dose 1 mg/kg, route oral; details: in vivo
Outline: (§2)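 Sprague Dawley rats were dosed 1 mg/kg po. Dose-normalized oral AUC and oral bioavailability were calculated.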

[4] = target: T2, Bombesin receptor subtype-3 (Mus musculus, UniProt O54798); test: Agonist activity at mouse BRS3 expressed in human HEK293AEQ cells measured for 10 mins by aequorin bioluminescence assay; assay type: functional, cell-based
T2 sequence (O54798 whole entry): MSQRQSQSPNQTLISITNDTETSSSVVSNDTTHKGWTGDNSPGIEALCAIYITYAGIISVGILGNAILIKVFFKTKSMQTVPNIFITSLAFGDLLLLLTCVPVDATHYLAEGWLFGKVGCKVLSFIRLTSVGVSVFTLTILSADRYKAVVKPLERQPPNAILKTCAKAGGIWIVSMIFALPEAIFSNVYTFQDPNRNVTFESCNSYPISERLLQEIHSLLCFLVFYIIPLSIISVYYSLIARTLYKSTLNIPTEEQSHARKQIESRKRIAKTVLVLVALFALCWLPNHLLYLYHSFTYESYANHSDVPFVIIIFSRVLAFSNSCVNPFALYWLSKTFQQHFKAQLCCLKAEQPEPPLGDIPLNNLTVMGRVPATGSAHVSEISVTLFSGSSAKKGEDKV

[5] = Oral bioavailability in Sprague-Dawley rat at 1 mg/kg; assay type: ADME, organism-based; details: in vivo; outline: as §2
[6] = target: T3, Bombesin receptor subtype-3 (Mus musculus) (UniProt O54798); test: Agonist activity at mouse BRS3 expressed in human HEK293AEQ cells measured for 10 mins by aequorin bioluminescence assay relative to dY-peptide; assay type: functional, cell-based
T3 sequence (whole entry): T2 sequence (O54798 whole entry)
Outline: (§3)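 Same aequorin read-out in HEK293AEQ cells expressing human or mouse BRS3. Compounds were titrated in ECB buffer with 0.5% DMSO final, and coelenterazine-loaded cells were injected. Luminescence was integrated over 10 min. The value is maximal activation expressed as a percentage of the maximal response to dY-peptide.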

[7] = target: T4, Bombesin receptor subtype-3 (Homo sapiens) (UniProt P32247); test: Agonist activity at human BRS3 expressed in human HEK293AEQ cells measured for 10 mins by aequorin bioluminescence assay relative to dY-peptide; assay type: functional, cell-based; outline: as §3
T4 sequence (whole entry): T1 sequence (P32247 whole entry)

[8] = target: T1, Bombesin receptor subtype-3; test: Displacement of 125I-dY-peptide from human BRS3 expressed in NFAT-CHO cells after 2 hrs by liquid scintillation counting; assay type: cell-based
[9] = Plasma clearance in Sprague-Dawley rat at 0.5 mg/kg, iv; assay type: ADME, organism-based; design: dose 0.5 mg/kg, route intravenous; outline: as §1

Compound	half-life [1] [h]	EC50 [2] [nM]	half-life [3] [h]	AUC/dose (Rattus norvegicus) [µM·kg·h/mg]	EC50 [4] [nM]	bioavailability [5] [%]	Activity [6] [%]	Activity [7] [%]	IC50 [8] [nM]	clearance [9] [mL/min/kg]
CC(C)(O)c1nc(C(C)(C)c2cccc3c2N(S(=O)(=O)c2ccc(OC(F)(F)F)cc2)Cc2ccc(C(F)(F)F)nc2N3)no1	> 250	64	3.1	2.6	67	100	105	97	1.4	12
CC(C)(O)c1nc(C2(c3cccc4c3N(S(=O)(=O)c3ccc(OC(F)(F)F)cc3)Cc3ccc(C(F)(F)F)nc3N4)CCC2)no1	> 250	82	2.9	0.6	76	49	99	97	0.6	21
CC(C)(O)c1nc(-c2cccc3c2N(S(=O)(=O)c2ccc(OC(F)(F)F)cc2)Cc2ccc(C(F)(F)F)nc2N3)no1	2.2	73	11	1.6	130	93		106	3.6	16

Results, then the compound that gave them:

half-life [1] [h]	EC50 [2] [nM]	half-life [3] [h]	AUC/dose (Rattus norvegicus) [µM·kg·h/mg]	EC50 [4] [nM]	bioavailability [5] [%]	Activity [6] [%]	Activity [7] [%]	IC50 [8] [nM]	clearance [9] [mL/min/kg]	Compound
	26	1.6	0.3	27	31	98	90	0.5	33	CC(C)(C(N)=O)c1cccc2c1N(S(=O)(=O)c1ccc(OC(F)(F)F)cc1)Cc1ccc(C(F)(F)F)nc1N2
> 250	21	0.8	0.3	22	32	100	95	0.5	31	NC(=O)C1(c2cccc3c2N(S(=O)(=O)c2ccc(OC(F)(F)F)cc2)Cc2ccc(C(F)(F)F)nc2N3)CCC1
	15	1.7	0.69	22	60	112	106	2.1	25	CNC(=O)C1(c2cccc3c2N(S(=O)(=O)c2ccc(OC(F)(F)F)cc2)Cc2ccc(C(F)(F)F)nc2N3)CCC1
